Results published in ChEMBL document CHEMBL4002632, “Development of gallic acid formazans as novel enoyl acyl carrier protein reductase inhibitors for the treatment of tuberculosis” (Bioorg Med Chem Lett, 2017).
Converted amounts (≈) assume the structure as drawn. The source made the active and inactive calls. No cut-off for these calls is given here.

Legend:
Type in all cases: functional
[1] = tested on: Mycobacterium tuberculosis; test: Antimycobacterial activity against isoniazid/rifampicin/kanamycin/capreomycin-resistant Mycobacterium tuberculosis by microplate Alamar Blue assay
How it was run: (§1)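 MIC against multidrug-resistant M. tuberculosis strains: HR, HRKS, HRKCpm, HRKSXMfxLev and HRS. Linezolid served as reference.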

[2] = tested on: Mycobacterium tuberculosis; test: Antimycobacterial activity against isoniazid/rifampicin/kanamycin/streptomycin/ofloxacin/moxifloxacin/levofloxacin-resistant Mycobacterium tuberculosis by microplate Alamar Blue assay; how it was run: as §1
[3] = tested on: Mycobacterium tuberculosis; test: Antimycobacterial activity against isoniazid/rifampicin/streptomycin-resistant Mycobacterium tuberculosis by microplate Alamar Blue assay; how it was run: as §1
[4] = tested on: Mycobacterium tuberculosis; test: Antimycobacterial activity against isoniazid/rifampicin/kanamycin/streptomycin-resistant Mycobacterium tuberculosis by microplate Alamar Blue assay; how it was run: as §1
[5] = tested on: Mycobacterium tuberculosis; test: Antimycobacterial activity against isoniazid/rifampicin-resistant Mycobacterium tuberculosis by microplate Alamar Blue assay; how it was run: as §1

Row | Structure (SMILES) | MIC [1] | MIC [2] | MIC [3] | MIC [4] | MIC [5]
1 | Cc1ccccc1/N=N/C(=N/NC(=O)c1cc(O)c(O)c(O)c1)c1ccccc1 | inactive | inactive | 5.89 µM (≈ 2.3 µg/mL) | 16 µM (≈ 6.25 µg/mL) | 5.89 µM (≈ 2.3 µg/mL)
2 | O=C(N/N=C(/N=N/c1ccc([N+](=O)[O-])cc1)c1ccccc1)c1cc(O)c(O)c(O)c1 | 14 µM (≈ 5.9 µg/mL) | inactive | 5.46 µM (≈ 2.3 µg/mL) | 22.3 µM (≈ 9.4 µg/mL) | 2.85 µM (≈ 1.2 µg/mL)
3 | CC(=O)NC[C@H]1CN(c2ccc(N3CCOCC3)c(F)c2)C(=O)O1 [LINEZOLID] | 1.86 µM (≈ 0.627 µg/mL) | 1.86 µM (≈ 0.627 µg/mL) | 3.7 µM (≈ 1.25 µg/mL) | 2.78 µM (≈ 0.938 µg/mL) | 3.7 µM (≈ 1.25 µg/mL)
4 | O=C(N/N=C(/N=N/c1ccccc1[N+](=O)[O-])c1ccccc1)c1cc(O)c(O)c(O)c1 | inactive | inactive | 14.8 µM (≈ 6.25 µg/mL) | inactive | 5.46 µM (≈ 2.3 µg/mL)
5 | COc1ccccc1/N=N/C(=N/NC(=O)c1cc(O)c(O)c(O)c1)c1ccccc1 | inactive | inactive | inactive | inactive | 23.9 µM (≈ 9.69 µg/mL)
6 | O=C(N/N=C(/N=N/c1ccccc1Cl)c1ccccc1)c1cc(O)c(O)c(O)c1 | inactive | inactive | 2.95 µM (≈ 1.21 µg/mL) | inactive | 2.9 µM (≈ 1.19 µg/mL)
7 | O=C(N/N=C(/N=N/c1ccc(F)cc1)c1ccccc1)c1cc(O)c(O)c(O)c1 | 1.92 µM (≈ 0.757 µg/mL) | inactive | 0.96 µM (≈ 0.379 µg/mL) | 0.73 µM (≈ 0.288 µg/mL) | 0.49 µM (≈ 0.193 µg/mL)
8 | O=C(N/N=C(/N=N/c1ccc(Cl)cc1Cl)c1ccccc1)c1cc(O)c(O)c(O)c1 | 7.43 µM (≈ 3.31 µg/mL) | 11.4 µM (≈ 5.09 µg/mL) | 1.34 µM (≈ 0.597 µg/mL) | 5.16 µM (≈ 2.3 µg/mL) | 0.33 µM (≈ 0.147 µg/mL)
9 | COc1ccc(/N=N/C(=N/NC(=O)c2cc(O)c(O)c(O)c2)c2ccccc2)cc1 | 7.62 µM (≈ 3.1 µg/mL) | 10.6 µM (≈ 4.29 µg/mL) | 1.9 µM (≈ 0.772 µg/mL) | 2.92 µM (≈ 1.19 µg/mL) | 1.9 µM (≈ 0.772 µg/mL)
10 | O=C(N/N=C(/N=N/c1ccccc1)c1ccccc1)c1cc(O)c(O)c(O)c1 | inactive | inactive | inactive | inactive | inactive
